{"data": "Experimental data gathered from unrelated publications", "target": "Calcium/calmodulin-dependent protein kinase type II subunit gamma (CAMK2G, Homo sapiens, UniProt Q13555)", "note": "Compare with care: the assays were run in different laboratories."}
{"Structure (SMILES)": "CN(c1nccc(-c2cnn3ncccc23)n1)C1CC1", "observed": "binding", "tested at": "1 µM", "remaining binding [%]": 100}
{"Structure (SMILES)": "O=C(Nc1c[nH]nc1C(=O)NC1CCNCC1)c1cc(F)cc(F)c1", "observed": "binding", "method": "competition with immobilised ligand", "tested at": "1 µM", "remaining binding [%]": 100}
{"Structure (SMILES)": "COc1ccnn2ncc(-c3ccnc(N(C)C)n3)c12", "observed": "binding", "tested at": "1 µM", "remaining binding [%]": 100}
{"Structure (SMILES)": "COc1cc(-c2cn(C3CCc4ccccc4N(CC(F)(F)F)C3=O)nn2)ccc1-n1ccc(C)n1 (stereo not drawn)", "observed": "cell-free assay", "method": "competition with immobilised ligand", "tested at": "1 µM", "remaining binding [%]": 100}
{"Structure (SMILES)": "O=C(c1ccc(Nc2ncc(Cl)c(-c3ccc(Cl)s3)n2)cc1)N1CCC(N2CCCC2)CC1", "observed": "binding", "method": "competition with immobilised ligand", "tested at": "1 µM", "remaining binding [%]": 80}
{"Structure (SMILES)": "COc1cnc(Nc2cccc(S(N)(=O)=O)c2)nc1N1CCN(c2ccccc2)C(=O)C1", "observed": "binding", "method": "competition with immobilised ligand", "tested at": "1 µM", "remaining binding [%]": 100}
{"Structure (SMILES)": "O=C(c1ccc(Nc2nccc(-c3cc4ccccc4s3)n2)cc1)N1CCC(N2CCCC2)CC1", "observed": "binding", "method": "competition with immobilised ligand", "tested at": "1 µM", "remaining binding [%]": 81}
{"Structure (SMILES)": "CCOC(=O)c1cc2cc(-c3cc(C(=O)NCc4ccc(C(=O)O)cc4)nn3C)ccc2[nH]1", "observed": "cell-free assay", "method": "competition with immobilised ligand", "tested at": "0.1 µM", "remaining binding [%]": 100}
{"Structure (SMILES)": "C=CC(=O)N1CCC(C(=O)NCC(=O)N2CCN(c3nc(-c4cnc(N)nc4C(F)F)nc(N4CCOCC4)n3)CC2)CC1", "observed": "binding", "method": "competition with immobilised ligand", "tested at": "1 µM", "remaining binding [%]": 100}
{"Structure (SMILES)": "C[C@@H]1CN(c2cc(-c3n[nH]c4ccc(OC5(C)CC5)cc34)ncn2)C[C@H](C)O1", "observed": "cell-free assay", "method": "competition with immobilised ligand", "tested at": "0.1 µM", "remaining binding [%]": 100}
{"Structure (SMILES)": "N[C@@H]1CCN(c2nccc(-c3cnn4ncccc34)n2)C1", "observed": "binding", "tested at": "1 µM", "remaining binding [%]": 100}
{"Structure (SMILES)": "FC(F)(F)c1ccc2c(c1)nc(-c1cccnc1)n2C1CC1", "observed": "cell-free assay", "method": "competition with immobilised ligand", "tested at": "1 µM", "remaining binding [%]": 100}
{"Structure (SMILES)": "O=C(NCCCN1CCOCC1)c1ccc(Nc2nccc(-c3cc4ccccc4s3)n2)cc1", "observed": "binding", "method": "competition with immobilised ligand", "tested at": "1 µM", "remaining binding [%]": 90}
{"Structure (SMILES)": "CN(C)c1nccc(-c2cnn3ncccc23)n1", "observed": "binding", "tested at": "1 µM", "remaining binding [%]": 100}
{"Structure (SMILES)": "FC(F)(F)Oc1cccc(-c2cnc3ccc(-c4ccncc4)nn23)c1", "observed": "cell-free assay", "method": "competition with immobilised ligand", "tested at": "5 µM", "remaining binding [%]": 39}
{"Structure (SMILES)": "Cc1cc(-n2nc(Cc3cc(F)cc(C(F)(F)F)c3)nc2C)ccc1C(N)=O", "observed": "cell-free assay", "method": "competition with immobilised ligand", "tested at": "1 µM", "remaining binding [%]": 100}
{"Structure (SMILES)": "Nc1ncc2c(n1)-c1c([nH]c3ccc(C#CC4CC4)cc13)CCCC2", "observed": "binding", "method": "competition with immobilised ligand", "tested at": "1 µM", "remaining binding [%]": 100}
{"Structure (SMILES)": "Cc1cnn2ncc(-c3ccnc(N(C)C)n3)c2c1", "observed": "binding", "tested at": "1 µM", "remaining binding [%]": 64}
{"Structure (SMILES)": "CS(=O)(=O)NCC[C@H](NC(=O)c1cncc2c1cnn2-c1ccc(F)cc1)c1ccnc(S(C)(=O)=O)c1", "observed": "cell-free assay", "method": "competition with immobilised ligand", "tested at": "1 µM", "remaining binding [%]": 99}
{"Structure (SMILES)": "F[C@@H]1CCN(c2nccc(-c3cnn4ncccc34)n2)C1", "observed": "binding", "tested at": "1 µM", "remaining binding [%]": 100}
{"Structure (SMILES)": "COc1cnc(Nc2cccc(S(N)(=O)=O)c2)nc1N1CCN(c2ccccc2)CC1", "observed": "binding", "method": "competition with immobilised ligand", "tested at": "1 µM", "remaining binding [%]": 94}
